The target of experiment [1] is E129Q mutant 5-HT3 receptor (mouse 5-HT3A subunit) (Mus musculus, UniProt P23979, E129Q). Briefly: Agonist-induced currents, voltage clamp electrophysiology in Xenopus oocytes. It counts as cell-based. To be noted: NR = no response.
For experiment [2], the target named is T1, E129D mutant 5-HT3 receptor (mouse 5-HT3A subunit) (Mus musculus, UniProt P23979, E129D).
T1 sequence (P23979 24-483 isoform P23979-2 E129D limits assumed): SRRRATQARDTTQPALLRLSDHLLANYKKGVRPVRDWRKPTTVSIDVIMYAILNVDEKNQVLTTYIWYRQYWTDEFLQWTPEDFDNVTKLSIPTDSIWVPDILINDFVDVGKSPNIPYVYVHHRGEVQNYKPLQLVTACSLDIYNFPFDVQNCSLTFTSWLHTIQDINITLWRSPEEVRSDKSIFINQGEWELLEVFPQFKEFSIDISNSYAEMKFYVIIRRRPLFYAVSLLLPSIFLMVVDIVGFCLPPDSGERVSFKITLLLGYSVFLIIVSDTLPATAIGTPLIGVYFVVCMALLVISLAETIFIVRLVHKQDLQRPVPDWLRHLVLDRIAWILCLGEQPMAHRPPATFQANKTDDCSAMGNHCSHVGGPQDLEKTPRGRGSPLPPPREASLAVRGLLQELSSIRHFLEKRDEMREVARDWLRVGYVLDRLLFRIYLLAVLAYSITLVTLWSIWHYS
Described as above. It counts as cell-based. To be noted: E129D.

In experiment [3] the target is T2, N128-Akp mutant 5-HT3 receptor (mouse 5-HT3A subunit) (Mus musculus, UniProt Q6J1J7).
T2 sequence (Q6J1J7 24-483): T1 sequence (P23979 24-483 isoform P23979-2 E129D limits assumed) with D106E, F436L
As to the kind of experiment: Agonist-induced currents, voltage clamp electrophysiology in Xenopus oocytes. The format is cell-based. The method, boiled down: (§1)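 Mouse 5-HT3A receptor carrying Nha or Akp, introduced by nonsense suppression. Stage V-VI Xenopus oocytes were co-injected with 5 ng cRNA and 25 ng photodeprotected aminoacyl-tRNA. Controls received tRNA without an amino acid. At 24-72 h, agonist currents were recorded by two-electrode voltage clamp at -60 mV, 22-25 °C, in Ca-free ND96 (pH 7.5).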

For experiment [4], the target named is E129K mutant 5-HT3 receptor (mouse 5-HT3A subunit) (Mus musculus, UniProt P23979, E129K). As to the kind of experiment: Agonist-induced currents, voltage clamp electrophysiology in Xenopus oocytes. It counts as cell-based. As to conditions: NR = no response.
The target of experiment [5] is T3, N128R mutant 5-HT3 receptor (mouse 5-HT3A subunit) (Mus musculus, UniProt P23979, N128R).
T3 sequence (P23979 24-483 isoform P23979-2 N128R limits assumed): T1 sequence (P23979 24-483 isoform P23979-2 E129D limits assumed) with N105R, D106E
The description is as above. It counts as cell-based. To be noted: SR = small (<100 nA) responses.

The target of experiment [6] is E129A mutant 5-HT3 receptor (mouse 5-HT3A subunit) (Mus musculus, UniProt P23979, E129A). The description is as above. It counts as cell-based. As to conditions: NR = no response.
The subject of experiment [7] is Asn128 mutant 5-HT3 receptors (all except Ala and Val). As to the kind of experiment: Relative efficacy of mCPBG, voltage clamp electrophysiology in Xenopus oocytes. The format is cell-based, mouse. As to conditions: Asn128 mutations.
Experiment [8] has as its target E129G mutant 5-HT3 receptor (mouse 5-HT3A subunit) (Mus musculus, UniProt P23979, E129G). As to the kind of experiment: Agonist-induced currents, voltage clamp electrophysiology in Xenopus oocytes. It counts as cell-based. To be noted: NR = no response.
Experiment [9] has as its target N128-Nha mutant 5-HT3 receptor (mouse 5-HT3A subunit). As to the kind of experiment: Agonist-induced currents, voltage clamp electrophysiology in Xenopus oocytes. The format is cell-based. To be noted: SR = small (<100 nA) responses. The method, boiled down:
as §1

As usually defined, the EC50 is the midpoint of the concentration-response curve. Low readings indicate an effect from little substance, high ones a need for much substance. By pEC50 is commonly meant the negative decadic logarithm of the EC50, by convention in mol/L. A low value points to a large EC50.

Residue numbers refer to the chain shown, from its start. Marks after values point to notes of the source that are not given here. Where only a bound is given, the exact number is not on record here.

Chain of E129A mutant 5-HT3 receptor (mouse 5-HT3A subunit) (P23979 24-489 E129A): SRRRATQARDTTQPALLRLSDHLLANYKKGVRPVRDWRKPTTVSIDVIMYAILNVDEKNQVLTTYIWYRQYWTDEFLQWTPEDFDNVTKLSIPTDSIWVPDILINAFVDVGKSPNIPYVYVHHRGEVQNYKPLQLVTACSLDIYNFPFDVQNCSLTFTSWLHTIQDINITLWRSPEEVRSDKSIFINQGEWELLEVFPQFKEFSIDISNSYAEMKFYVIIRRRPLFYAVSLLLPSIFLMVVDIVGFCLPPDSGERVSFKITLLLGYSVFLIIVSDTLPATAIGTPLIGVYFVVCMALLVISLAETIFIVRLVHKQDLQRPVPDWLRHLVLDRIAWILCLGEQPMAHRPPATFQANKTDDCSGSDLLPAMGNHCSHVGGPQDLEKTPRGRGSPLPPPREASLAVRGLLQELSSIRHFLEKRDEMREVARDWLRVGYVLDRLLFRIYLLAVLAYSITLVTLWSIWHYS
Chain of E129K mutant 5-HT3 receptor (mouse 5-HT3A subunit) (P23979 24-483 isoform P23979-2 E129K limits assumed): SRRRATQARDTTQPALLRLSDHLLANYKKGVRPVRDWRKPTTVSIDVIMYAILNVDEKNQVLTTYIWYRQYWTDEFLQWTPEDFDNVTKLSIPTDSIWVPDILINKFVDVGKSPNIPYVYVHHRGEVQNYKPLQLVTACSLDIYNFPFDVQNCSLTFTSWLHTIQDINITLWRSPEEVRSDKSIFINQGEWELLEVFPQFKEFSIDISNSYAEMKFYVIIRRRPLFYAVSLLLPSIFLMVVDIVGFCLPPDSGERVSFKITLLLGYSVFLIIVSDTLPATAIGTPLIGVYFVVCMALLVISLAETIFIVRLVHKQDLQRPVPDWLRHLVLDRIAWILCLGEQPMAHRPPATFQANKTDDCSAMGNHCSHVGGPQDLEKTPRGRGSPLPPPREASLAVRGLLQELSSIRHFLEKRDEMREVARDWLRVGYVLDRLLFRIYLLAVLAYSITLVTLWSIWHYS
Chain of E129Q mutant 5-HT3 receptor (mouse 5-HT3A subunit) (P23979 24-483 isoform P23979-2 E129Q limits assumed): as the sequence (P23979 24-483 isoform P23979-2 E129K limits assumed) above, with K106Q counted along it
Chain of E129G mutant 5-HT3 receptor (mouse 5-HT3A subunit) (P23979 24-483 isoform P23979-2 E129G limits assumed): as the sequence (P23979 24-483 isoform P23979-2 E129K limits assumed) above, with K106G counted along it

For `NCCc1c[nH]c2ccc(O)cc12` [5-HT, 5-hydroxytryptamine], the “nH (Hill coefficient)” value in experiment [1] is on record as 1.55 ± 0.07 ^b. Moreover, in experiment [2], the “nH (Hill coefficient)” value is 1.81 ± 0.16 ^b and the “size of agonist response (current)” value is reported as more than 5 µA. In addition, in [3], a half-maximal effect (EC50) was put at 4.6 µM, the “nH (Hill coefficient)” value was 1.49 ± 0.06 ^b and the pEC50 is on record as 5.33 ± 0.01 ^b.
On to `N=C(N)NC(=N)Nc1cccc(Cl)c1` [mCPBG, m-chlorophenylbiguanide], for which the EC50 is 0.25 µM in [2]; more than 100 µM in experiment [4]; 7.3 µM in [5]; more than 100 µM in experiment [6]; more than 100 µM in experiment [8]; 2.8 µM in experiment [9]. The entries for the “nH (Hill coefficient)” value in experiment [2], in experiment [5] and in experiment [9] were 1.19 ± 0.31, 1.93 ± 0.16 and 2.18 ± 0.23, respectively. Besides, the “size of agonist response (current)” value in experiment [2] is more than 5 µA. The pEC50 in [2] (SR = small (<100 nA) responses) was 6.60 ± 0.10; in experiment [5], 5.14 ± 0.02 ^b; in experiment [9] it was 5.55 ± 0.02 ^b. In addition, the “increase of mCPBG Rmax compared to that of WT” value in experiment [7] was 2−19 fold.

Values taken from PMC2649372 (Biochemistry, 2008).
